Assay results taken from ChEMBL document CHEMBL1150225, “Cytotoxic cholestane glycosides from the bulbs of Ornithogalum saundersiae” (J Nat Prod, 2001).
pIC50: −log10 of the molar value.

System: HL-60
Assay: Cytotoxicity against human HL60 cells after 72 hrs by MTT assay
Type: functional, cell-based
Details: HL-60, 72 h
Procedure, shortened: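 HL-60 leukemia cells kept in RPMI 1640 with 10% fetal bovine serum, L-glutamine, 100 units/mL penicillin and 100 μg/mL streptomycin. Cells at 3 × 10^4 cells/mL exposed continuously to compound for 72 h. Growth read by MTT reduction. IC50 (50% inhibition) calculated from each compound's dose–response curve.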

COc1cc(C(=O)O[C@H]2[C@H](O[C@@H]3[C@@H](OC(C)=O)[C@H](O[C@H]4C[C@H]5[C@@H]6CC=C7C[C@@H](O)CC[C@]7(C)[C@H]6CC[C@]5(C)[C@@]4(O)[C@H](C)C(=O)CCC(C)C)OC[C@@H]3O)OC[C@@H](O[C@@H]3O[C@H](CO)[C@@H](O)[C@H](O)[C@H]3O)[C@@H]2O)cc(OC)c1OC
pIC50: 7.85

CC(C)CCC(=O)[C@@H](C)[C@@]1(O)[C@@H](O[C@@H]2OC[C@H](O)[C@H](O[C@@H]3OC[C@@H](O)[C@H](O)[C@H]3O)[C@H]2O)C[C@H]2[C@@H]3CC=C4C[C@@H](O)CC[C@]4(C)[C@H]3CC[C@@]21C
pIC50: 6.72

COc1cccc2c1C(=O)c1c(O)c3c(c(O)c1C2=O)C[C@@](O)(C(=O)CO)C[C@@H]3O[C@H]1C[C@H](N)[C@H](O)[C@H](C)O1 [DOXORUBICIN]
pIC50: 8.14

COc1cc([C@@H]2c3cc4c(cc3[C@@H](O[C@@H]3O[C@@H]5CO[C@@H](C)O[C@H]5[C@H](O)[C@H]3O)[C@H]3COC(=O)[C@H]23)OCO4)cc(OC)c1O [ETOPOSIDE]
pIC50: 7.60

CN(Cc1cnc2nc(N)nc(N)c2n1)c1ccc(C(=O)N[C@@H](CCC(=O)O)C(=O)O)cc1 [METHOTREXATE]
pIC50: 7.92
